Screening data deposited in PubChem BioAssay by The Scripps Research Institute Molecular Screening Center.
LEDGF integ inh – blocks HIV-1 LEDGF/p75-dependent DNA integration | actives 0.64% (n = 370,000) | TR-FRET IN-LEDGF/p75 DNA integration, Eu/Cy5 | inhibition, % at 3.7 µM | AID 743269;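 active = inhibition above the screen-wide mean plus 3 SD, cut at about 13% in these data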;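 also: signal is the Cy5 over europium emission ratio at 671 and 618 nm; 0% = plate median of compound wells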
SIAE inh – human SIAE inhibition, primary screen | Q9HAT2 | SIAE FP-Rh probe binding, fluorescence polarization | inhibition, % at 9.66 µM | actives 0.69% (n = 370,000) | AID 1053197;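 active = inhibition above a cutoff: mean of compounds within the control limits plus 3 SD of those, cut at about 17% in these data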;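 also: 0% = plate median of compound wells and 100% = probe without SIAE protein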
PRMT1 FP inh – PRMT1 (human) inhibition, primary screen | recombinant PRMT1, activity-based probe fluorescence polarization | inhibition, % at 2.79 µM | actives 1.3% (n = 370,000) | AID 652257;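 active = inhibition above about 21% made by adding two undisclosed values, limit read from the data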
UHRF1 MBD2 ctr – human UHRF1 methylated DNA binding inhibitors. UHRF1 binding to methylated oligo, TR-FRET. inhibition, % at 4.4 µM. actives 0.75% (n = 370,000). AID 687016; in the data active = inhibition above about 21%;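 also: UHRF1 SRA domain binding a hemimethylated CpG hairpin DNA probe; 0% = median of test compound wells and 100% = reference inhibitor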
TDP2 inh – TDP2 (human) inhibition, absorbance primary screen; O95551; recombinant TDP2, T5PNP hydrolysis, p-nitrophenol absorbance 415 nm; AID 720702; inhibition, % at 12.8 µM; actives 0.34% (n = 370,000);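 active = inhibition above the mean of all tested compounds plus 3 SD, set per campaign, cut at about 25% in these data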;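 also: 0% = DMSO with enzyme and 100% = buffer with substrate but no TDP2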
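Read-out basis: percent inhibition. System: recombinant human TDP2. Buffer or medium: Mg2+-containing Tris-HCl buffer, pH 7.5. Repeats: single replicate. Timing: reaction 2 h, 37 °C. Benchmarks: high control without enzyme, low control DMSO plus TDP2. Probe or stimulus: 5 mM T5PNP. Doses: 12.8 µM only. Measured by: epi absorbance of p-nitrophenol freed from T5PNP by hydrolysis.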
MBD2 DNA inh – inhibitors of human MBD2 binding to methylated oligonucleotide | Q9UBB5 | TR-FRET | inhibition, % at 4.4 µM | actives 0.31% (n = 370,000) | AID 686964; in the data active = inhibition above about 13%
Target sequence (Q9UBB5 whole entry, looked up): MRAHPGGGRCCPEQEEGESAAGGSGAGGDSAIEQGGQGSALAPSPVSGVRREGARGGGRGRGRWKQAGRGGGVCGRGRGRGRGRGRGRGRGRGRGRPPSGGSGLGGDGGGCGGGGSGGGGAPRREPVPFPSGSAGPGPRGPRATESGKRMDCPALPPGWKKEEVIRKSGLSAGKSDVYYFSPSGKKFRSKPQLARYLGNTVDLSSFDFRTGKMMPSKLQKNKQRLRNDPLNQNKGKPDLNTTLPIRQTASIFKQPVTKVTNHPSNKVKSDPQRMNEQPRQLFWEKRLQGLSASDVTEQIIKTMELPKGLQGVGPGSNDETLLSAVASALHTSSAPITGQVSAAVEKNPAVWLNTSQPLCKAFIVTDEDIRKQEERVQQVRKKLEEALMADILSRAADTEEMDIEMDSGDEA
PRMT1 confirm – confirmation of human PRMT1 inhibitors | inhibition, % at 2.79 µM | actives 42% (n = 3,300) | shares compounds with PRMT1 FP inh | recombinant His-PRMT1, activity-based probe fluorescence polarization;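 active = mean inhibition across replicates above the hit cutoff derived for the earlier primary screen, cut at about 22% in these data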
* = called active by the depositor; nt = no result given. Most compounds without a hit are left out; they make up all but 3.3% or so of the library.

SMILES	LEDGF integ inh	SIAE inh	PRMT1 FP inh	UHRF1 MBD2 ctr	TDP2 inh	MBD2 DNA inh	PRMT1 confirm
CC1(C)Cc2c(C#N)c(N3CCOCC3)nc(-c3ccccc3)c2CO1	3	1	0	5	-9	0	nt
CC(CCN1CCC(C(O)(c2ccccc2)c2ccccc2)CC1)Oc1ccc(F)cc1 (stereo not given)	5	-31	0	0	-11	0	nt
CCCCCN1CCCCC(NC(=O)c2c(F)cccc2F)C1=O (stereo not given)	3	10	-1	-1	-12	6	nt
Cc1ccc2c(c1)N(Cc1ccc3c(c1)OCO3)C(=O)C(C)O2 (stereo not given)	-1	-1	-1	4	1	5	nt
CCOc1ccc(N2C(=O)CC(NCC#N)C2=O)cc1 (stereo not given)	1	2	33*	-2	10	-7	46*
Cc1ccc(/C=C2/NC(=O)N(Cc3ccccc3F)C2=O)o1	7	9	83*	-2	-8	-3	10
O=C1CC(N(O)c2ccccc2)C(=O)N1c1ccc(Cl)c(Cl)c1 (stereo not given)	-1	7	12	-7	14	-5	nt
O=C(CN1C(=O)CC(c2ccco2)Sc2ccccc21)Nc1ccccc1F (stereo not given)	9	7	58*	-1	1	5	19
O=S1(=O)C=CCN1Cc1cn(Cc2ccc(C(F)(F)F)cc2)nn1	0	10	-2	0	7	5	nt
CCOc1ccc(N2C(=O)CC(Sc3nnnn3-c3ccccc3)C2=O)cc1 (stereo not given)	-1	-10	76*	3	-2	5	43*
Cc1oc2cc(O)ccc2c(=O)c1-c1ccccc1	2	3	-3	2	4	2	nt
CC(=O)Nc1ccc(NC(=O)C(C)OC(=O)CNS(=O)(=O)c2cccc(Cl)c2)cc1 (stereo not given)	-4	0	4	52*	3	0	nt
C=CCN1C(=O)[C@@H](CC(=O)N2CCC(c3ccccc3)CC2)[C@]2(C(=O)OC)CCCCC=C12	2	3	-3	-2	2	2	nt
Cc1ccc(-c2cc(C(=O)Nc3nccs3)c3ccccc3n2)o1	3	3	36*	-4	-14	-6	12
CC(=O)NC1C(=O)N=C(SCC(=O)Nc2sc3c(c2C#N)CCCCCC3)NC1=O (stereo not given)	3	4	13	-3	3	7	nt
COc1cccc(NC(=O)c2nc(S(C)(=O)=O)ncc2Cl)c1	-3	-2	40*	1	-4	6	14
CCOC(=O)CC[C@H]1CC[C@]2(CCCN(C(=O)C(C)(C)C)C2)O1	2	2	-2	1	-2	3	nt
Cc1cc(C)nc(N2N=C(C(C)(C)C)CC2=O)n1	0	1	41*	-9	3	-1	8
COc1cccc(-c2nc(=S)c3c(n2Cc2ccco2)CCCC3)c1	4	-10	26*	3	3	9	1
C#CCCCN([C@@H](CC(C)C)C(=O)OC)S(=O)(=O)c1ccccc1Br	-3	2	2	-1	-3	-1	nt
O=c1[nH]c(-c2ccccc2)cs1	-3	-3	-1	2	6	2	nt
Nc1ncc(N=Nc2cc(C(=O)O)ccc2Cl)s1	1	-3	26*	0	13	-1	29*
COc1ccc(S[C@]2(C(=O)N3CCCC3)CC(=O)N(C(=O)C3CC3)[C@@H]2c2ccc(OC)cc2)cc1	1	-2	38*	0	-7	3	36*
COc1ccccc1C(=O)Oc1ccc2c(c1)O/C(=C\c1ccncc1)C2=O	3	1	38*	-16	-2	-7	13
S=c1[nH]c(-c2ccccc2)cs1	-8	0	30*	0	-14	5	6
SMILES	LEDGF integ inh	SIAE inh	PRMT1 FP inh	UHRF1 MBD2 ctr	TDP2 inh	MBD2 DNA inh	PRMT1 confirm
C#CCN1CC(N(C)CCOC(=O)c2ccc([N+](=O)[O-])cc2)CS1(=O)=O (stereo not given)	4	2	-2	4	-15	4	nt
O=C(O)CC(SCC(=O)Nc1ccc(S(=O)(=O)N2CCCC2)cc1)C(=O)O (stereo not given)	0	-4	45*	-3	2	-3	39*
COc1ccc(-c2csc(N(CCCN(C)C)C(=O)c3ccc(F)cc3)n2)cc1	-1	2	-2	-2	7	-1	nt
COc1ccc2c(c1)CNC2CS(=O)(=O)NC1CCCC1 (stereo not given)	-2	5	7	-9	-3	-5	nt
NC(=O)/C(=C/c1ccco1)C(N)=S	12	3	53*	5	5	1	22*
Cc1cc(C(=O)CCC(=O)N(C)CC(=O)Nc2c(Cl)cccc2Cl)c(C)s1	1	4	28*	-1	-3	2	1
Cc1cccc(OCC(=O)Nc2ccc3oc(=O)ccc3c2)c1	1	-4	-1	4	-18	3	nt
Cc1nc(SCC(=O)c2ccccc2)n[nH]1	1	2	54*	1	-4	-6	43*
Cc1ccc(C)n1-c1cc([N+](=O)[O-])ccc1-n1ccnc1	-1	2	-4	-1	-16	-1	nt
CC(C)CNC(=O)OCc1cn(Cc2ccccc2)nn1	-2	3	-1	0	0	-3	nt
CCOC(=O)C1=C(C)OC(N)=C(C#N)C1c1cc(C)sc1C (stereo not given)	5	5	6	-2	4	-3	nt
CC(C)Cn1c(N)c(C(=O)CSc2ncccn2)c(=O)n(C)c1=O	-7	-6	58*	2	-7	6	4
Fc1ccc(NC(=S)N2CCSC2c2cccs2)cc1 (stereo not given)	4	6	53*	1	-12	-1	6
COC(=O)[C@]12C[C@H](CC(=O)NCc3cccc4ccccc34)C(=O)N(CCc3ccc(OC)c(OC)c3)C1=C[C@H](C(C)C)O[C@@H]2C1CC1	0	3	4	-2	-9	5	nt
O=C1C=CC(=O)N1c1ccc(O)cc1	-4	-16	90*	-1	-8	4	92*
C=CCNC(=O)CN(C(=O)c1ccncn1)c1cccc(Br)c1	-2	-5	-2	1	-11	5	nt
C=CCNC1CCC12CCC(c1ccccc1)CC2 (stereo not given)	0	-9	3	-1	-1	3	nt
COCCNC(=S)Nc1ccc(N2CCOCC2)c(S(=O)(=O)Nc2ccc(Cl)cc2)c1	4	-3	10	1	-8	-5	nt
